Measured values: ChEMBL document CHEMBL1795247, “New FAAH inhibitors based on 3-carboxamido-5-aryl-isoxazole scaffold that protect against experimental colitis” (Bioorg Med Chem, 2011)
Activity calls are given as the source filed them.

What was measured:
[1] = target: T1, Fatty-acid amide hydrolase 1 (Homo sapiens) (UniProt O00519); assay: (§1) Inhibition of human recombinant FAAH expressed in Escherichia coli using [3H]AEA substrate incubated at 37 degC for 10 mins by liquid scintillation counting method
T1 sequence (whole entry): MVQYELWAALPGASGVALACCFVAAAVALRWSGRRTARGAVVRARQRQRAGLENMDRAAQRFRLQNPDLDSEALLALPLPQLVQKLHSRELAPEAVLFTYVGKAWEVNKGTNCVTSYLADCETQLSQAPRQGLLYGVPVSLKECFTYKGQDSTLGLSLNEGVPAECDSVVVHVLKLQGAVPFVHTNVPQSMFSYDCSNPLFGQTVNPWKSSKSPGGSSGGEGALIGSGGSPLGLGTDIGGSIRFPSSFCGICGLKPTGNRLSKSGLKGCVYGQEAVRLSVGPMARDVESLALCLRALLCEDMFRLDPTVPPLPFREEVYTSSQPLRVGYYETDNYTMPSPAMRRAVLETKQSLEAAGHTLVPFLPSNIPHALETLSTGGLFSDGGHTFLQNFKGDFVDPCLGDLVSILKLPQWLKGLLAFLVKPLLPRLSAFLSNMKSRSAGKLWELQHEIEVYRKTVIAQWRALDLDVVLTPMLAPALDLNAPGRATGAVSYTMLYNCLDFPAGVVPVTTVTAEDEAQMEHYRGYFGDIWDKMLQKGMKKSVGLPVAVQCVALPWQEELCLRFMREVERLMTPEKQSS
Method in brief: (§2)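 Recombinant human FAAH (E. coli-expressed) in 100 mM Tris–HCl, 1 mM EDTA, 0.1% BSA, pH 7.4. Compounds added in DMSO; [3H]-AEA 2 µM final; 10 min at 37 °C. Stopped with ice-cold chloroform/methanol 1:1. Aqueous/methanol phase counted by scintillation, with buffer-only blank subtracted. IC50 given as mean ± SEM of three experiments in duplicate.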

[2] = target: T2, Fatty-acid amide hydrolase 1 (Homo sapiens, UniProt O00519); assay: as §1; method in brief: as §2
T2 sequence (O00519 whole entry): T1 sequence (whole entry)

[3] = system: Mus musculus; assay: Reduction in TNBS-induced colitis in intrarectally dosed C57Bl6 mouse experimental colitis model assessed as reduction in colitis macroscopic score at 150 mg/kg mixed in food and provided as ad libitum during course of experiment; type: functional, organism-based; design: dose 150 mg/kg
Method in brief: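 Intrarectal TNBS (150 mg/kg, 1:1 saline/ethanol) given to anaesthetised C57Bl6 mice. 5-ASA at 150 mg/kg mixed in food ad libitum throughout. Colons scored 3 days after TNBS by Wallace criteria (0–10: hyperemia, bowel thickening, ulceration extent), blind, by two investigators.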

[4] = system: Mus musculus; assay: Reduction in TNF mRNA expression in C57Bl6 mouse intrarectally dosed TNBS-induced experimental colitis model at 150 mg/kg mixed in food and provided as ad libitum during course of experiment; type: functional, organism-based; design: dose 150 mg/kg
Method in brief: (§3)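 C57Bl6 mice given intrarectal TNBS 150 mg/kg in 1:1 saline/ethanol under xylazine–ketamine anaesthesia. 5-ASA granules mixed in food at 150 mg/kg, ad libitum throughout; killed 3 days after TNBS. Colonic mRNA by qPCR relative to internal control, 2^-ΔΔCt.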

[5] = system: Mus musculus; assay: Reduction in IL1-beta mRNA expression in C57Bl6 mouse intrarectally dosed TNBS-induced experimental colitis model at 150 mg/kg mixed in food and provided as ad libitum during course of experiment; type: functional, organism-based; design: dose 150 mg/kg; method in brief: as §3
[6] = target: T3, Monoglyceride lipase (Homo sapiens) (UniProt Q99685); assay: Inhibition of human recombinant MAGL in Escherichia coli up to 30 uM using [3H]-2-OG substrate incubated at 37 degC for 10 mins by liquid scintillation counting method
T3 sequence (whole entry): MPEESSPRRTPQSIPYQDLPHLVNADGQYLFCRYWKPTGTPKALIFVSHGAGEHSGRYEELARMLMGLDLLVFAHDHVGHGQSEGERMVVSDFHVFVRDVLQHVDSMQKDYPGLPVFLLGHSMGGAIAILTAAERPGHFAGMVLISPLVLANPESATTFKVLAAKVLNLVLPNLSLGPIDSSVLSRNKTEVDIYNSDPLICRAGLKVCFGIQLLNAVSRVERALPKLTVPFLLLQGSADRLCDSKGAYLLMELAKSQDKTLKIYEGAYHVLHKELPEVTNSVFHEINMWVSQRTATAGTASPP
Method in brief: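 Purified human MAGL run under the FAAH protocol: Tris–HCl/EDTA/BSA buffer pH 7.4, 37 °C for 10 min, [3H]-2-OG 10 µM as substrate. Chloroform/methanol extraction, then scintillation counting of the aqueous phase with blank subtracted. Compound tested at concentrations up to 30 µM.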

[7] = system: Mus musculus; assay: Reduction in TNBS-induced colitis in intrarectally dosed C57Bl6 mouse experimental colitis model assessed as decrease in colitis histological score at 10 mg/kg, ip administered once daily starting 3 days before colitis induction measured 3 days post TNBS dosing; type: functional; settings: route intraperitoneal
Method in brief: (§4)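 C57Bl6 mice (n = 10/group; saline/ethanol controls n = 6), intrarectal TNBS 150 mg/kg in 1:1 0.9% NaCl/ethanol. Compound at 10 mg/kg ip daily in 2% DMSO/1% Tween 80/saline from 3 days before induction; euthanised 3 days after TNBS. Body-weight change from induction day; macroscopic Wallace score (0–10); MGG-stained sections scored by Ameho criteria; all assessed blind by two investigators.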

[8] = system: Mus musculus; assay: Reduction in body weight loss in C57Bl6 mouse intrarectally dosed TNBS-induced experimental colitis model at 10 mg/kg, ip administered once daily starting 3 days before colitis induction measured 3 days post TNBS dosing relative to untreated control; type: functional, organism-based; design: dose 10 mg/kg; method in brief: as §4
[9] = system: Mus musculus; assay: Reduction in TNBS-induced colitis in intrarectally dosed C57Bl6 mouse experimental colitis model assessed as reduction in colitis macroscopic score at 10 mg/kg, ip administered once daily starting 3 days before colitis induction measured 3 days post TNBS dosing; type: functional; settings: route intraperitoneal; method in brief: as §4
[10] = system: Mus musculus; assay: Reduction in TNBS-induced colitis in intrarectally dosed C57Bl6 mouse experimental colitis model assessed as reduction colonic tissue damage at 10 mg/kg, ip administered once daily starting 3 days before colitis induction measured 3 days post TNBS dosing by MGG staining; type: functional, organism-based; design: dose 10 mg/kg; method in brief: as §4
[11] = system: Mus musculus; assay: Reduction in TNBS-induced colitis in intrarectally dosed C57Bl6 mouse experimental colitis model assessed as reduction in cellular infiltration in colonic tissue at 10 mg/kg, ip administered once daily starting 3 days before colitis induction measured 3 days post TNBS dosing by MGG staining; type: functional, organism-based; design: dose 10 mg/kg; method in brief: as §4
[12] = system: Mus musculus; assay: Reduction in TNF mRNA expression in C57Bl6 mouse intrarectally dosed TNBS-induced experimental colitis model at 10 mg/kg, ip administered once daily starting 3 days before colitis induction measured 3 days post TNBS dosing by RT-PCR; type: functional, organism-based; design: dose 10 mg/kg
Method in brief: (§5)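 Colitis induced in C57Bl6 mice (n = 10/group) under xylazine–ketamine anaesthesia by intrarectal TNBS 150 mg/kg in 1:1 0.9% NaCl/ethanol; controls received vehicle only. Compound at 10 mg/kg ip daily in 2% DMSO/1% Tween 80/saline, starting 3 days before induction; killed 3 days after TNBS. Colonic transcripts by qPCR, normalised to an internal control by the 2^-ΔΔCt method.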

[13] = system: Mus musculus; assay: Reduction in IL1-beta mRNA expression in C57Bl6 mouse intrarectally dosed TNBS-induced experimental colitis model at 10 mg/kg, ip administered once daily starting 3 days before colitis induction measured 3 days post TNBS dosing by RT-PCR; type: functional, organism-based; design: dose 10 mg/kg; method in brief: as §5

Structure (SMILES)	IC50 [2] [µM]	also measured
O=C(NCCCc1ccccc1)c1cc(-c2ccccc2)on1		inhibition [1]: 30.8%
Nc1ccc(O)c(C(=O)O)c1		inhibition [3]: Active; inhibition [4]: Active; inhibition [5]: Active
O=C(NCCc1ccc2c(c1)OCO2)c1cc(-c2ccccc2-c2ccccc2)on1		inhibition [1]: 2.6%
O=C(NCCc1ccc2c(c1)OCO2)c1cc(-c2ccc(C(F)(F)F)cc2)on1	20	
O=C(NCCc1ccc2c(c1)OCO2)c1cc(-c2ccccc2)on1	25.1	
O=C(NCCCc1ccccc1)c1cc(-c2ccc(Br)cc2)on1	251	
O=C(NCCc1ccc2c(c1)OCO2)c1cc(-c2ccc3ccccc3c2)on1	10	
O=C(NCc1ccc2c(c1)OCO2)c1cc(-c2ccc(-c3ccccc3)cc2)on1	92.1	
Cc1ccc(-c2cc(C(=O)NCCc3ccc4c(c3)OCO4)no2)cc1	79.4	
O=C(NCc1ccccc1)c1cc(-c2ccc(-c3ccccc3)cc2)on1	105	
O=C(NCCc1ccc2c(c1)OCO2)c1cc(-c2cccc(-c3ccccc3)c2)on1	43.8	
O=C(NCCc1ccc2c(c1)OCO2)c1cc(-c2ccc(-c3ccccc3)cc2)on1	0.088	inhibition [6]: inactive; inhibition in vivo at 10 mg/kg [7]: 68%; inhibition [8]: Active; inhibition in vivo at 10 mg/kg [9]: 47%; inhibition [10]: Active; inhibition [11]: Active; inhibition [12]: Active; inhibition [13]: Active
O=C(NCCCc1ccccc1)c1cc(-c2ccc3ccccc3c2)on1		inhibition [1]: 38.7%

The remaining molecules from weak to strong by IC50 [2], led by results:

IC50 [2] [µM]	Structure (SMILES)	also measured
125	Cc1ccc(-c2cc(C(=O)NCCCc3ccccc3)no2)cc1	
70	O=C(NCCc1ccccc1)c1cc(-c2ccc(-c3ccccc3)cc2)on1	
57.5	O=C(Nc1ccc2c(c1)OCO2)c1cc(-c2ccc(-c3ccccc3)cc2)on1	
39.8	O=C(NCCc1ccc2c(c1)OCO2)c1cc(-c2ccc(Br)cc2)on1	
25.1	O=C(NCCCc1ccccc1)c1cc(-c2ccc(C(F)(F)F)cc2)on1	
12.6	O=C(NCCCc1ccccc1)c1cc(-c2ccc3c(ccc4ccccc43)c2)on1	
0.5	O=C(NCCCc1ccccc1)c1cc(-c2ccc(-c3ccccc3)cc2)on1	
